TAAR1 antagonist – human TAAR1 antagonists, primary screen, Fluo-8 calcium fluorescence, CHO RD-HGA16 cells. AID 624466, 2012. 360,000 tested, 1.5% active. Trace amine-associated receptor 1 (Homo sapiens), Q96RJ0. inhibition, % at 3 µM. antagonist;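 active means inhibition above a per-plate cutoff, the mean inhibition of test compounds on that plate plus 3 SD, cut at about 49% in these data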;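 further: 0% = DMSO plus EC80 beta-PEA response and 100% = DMSO alone without agonist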
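Assay system: RD-HGA16 CHO cells with stable hTAAR1 and Gα16 / Reagent: EC80 β-phenethylamine stimulus / Doses: 3 µM, single point / Timing: dye loading 75 min at 37 °C, then 30 min room temperature / Measured by: Fluo-8 intracellular calcium dye fluorescence, real-time kinetic reads / Controls: vehicle wells and EC80 agonist wells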
OX1R antag-1 – antagonists of human orexin 1 receptor (OX1R) | Orexin/Hypocretin receptor type 1 (Homo sapiens), O43613 | OX1R-expressing cells, FRET antagonist read-out | inhibition, % at 6.6 µM | 330,000 tested, 1.8% active; in the data active means inhibition mostly above about 38%, no sharp cut-off; inactive means mostly below about 40%;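 further: 0% = agonist challenge alone and 100% = reference antagonist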
Target sequence (O43613 whole entry, looked up): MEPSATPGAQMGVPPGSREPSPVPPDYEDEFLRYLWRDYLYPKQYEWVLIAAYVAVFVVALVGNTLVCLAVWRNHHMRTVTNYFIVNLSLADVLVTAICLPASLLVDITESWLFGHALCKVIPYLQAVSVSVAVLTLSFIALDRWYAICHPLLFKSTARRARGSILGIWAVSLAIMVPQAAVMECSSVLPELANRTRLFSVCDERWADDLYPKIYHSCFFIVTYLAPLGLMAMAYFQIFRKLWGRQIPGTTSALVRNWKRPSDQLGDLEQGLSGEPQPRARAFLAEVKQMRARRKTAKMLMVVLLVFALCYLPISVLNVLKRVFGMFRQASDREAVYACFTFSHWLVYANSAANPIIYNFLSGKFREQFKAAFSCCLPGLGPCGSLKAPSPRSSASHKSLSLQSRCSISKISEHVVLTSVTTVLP
TAAR1 agonist – human TAAR1 agonists, primary screen, Fluo-8 calcium fluorescence, CHO RD-HGA16 cells; Trace amine-associated receptor 1 (Homo sapiens), Q96RJ0; vehicle wells 0%, saturating PEA agonist 100%; activation, % at 3 µM; 360,000 tested, 0.99% active; AID 624467, 2012;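 active means activation above the mean activation of all test compounds in the run plus 3 SD, cut at about 38% in these data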
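System: CHO-derived RD-HGA16 cells with stable Gα16 and human TAAR1 / Times: 17-24 h plating, Fluo-8 75 min 37 °C, 30 min RT / Technique: calcium-sensitive Fluo-8 signal, excitation 470-495, emission 515-575 nm / Measure: % activation relative to PEA EC100 response / Benchmarks: DMSO and PEA EC100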
GPR7 antagonist – GPR7 receptor antagonists, primary screen, cell-based, fluorescence, single concentration; inhibition, % at 4.4 µM; AID 1861, 2009; GPR7-expressing cells, fluorescence antagonist assay; 290,000 tested, 1.1% active; Neuropeptides B/W receptor type 1 (Homo sapiens), P48145; in the data active means inhibition above about 16%, passing the limit was not always enough;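 further: cells stimulated with the agonist NPW; 0% = agonist with vehicle and 100% = vehicle without agonist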
OX1R antag-2 – OX1R (HCRTR1) antagonists, primary screen, fluorescence, CHO/OX1R cells, Fluo-8 calcium, orexin A | Fluo-8 calcium fluorescence | 330,000 tested, 0.43% active | inhibition, % at 5 µM;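 active means inhibition above its plate's threshold, mean inhibition of all tested compounds on the plate plus 3 SD, cut at about 37% in these data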;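 further: 0% = orexin A challenge wells and 100% = SB-334867-A antagonist wells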
CHO parental Ca – ATP-evoked calcium signal inhibitors, parental CHO, primary screen, counter-screen for OX1R antagonist project, cell-based, fluorescence, Fluo-8 calcium dye; parental CHO-K1, ATP-induced calcium, Fluo-8 fluorescence; inhibition, % at 5.6 µM; 330,000 tested, 0.63% active; AID 463079, 2010;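 active means inhibition above that plate's mean sample inhibition plus 3 SD, cut at about 26% in these data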;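 further: 0% = ATP-challenged DMSO wells and 100% = DMSO wells without ATP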
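Material: parental CHO cells / Compound: single nominal dose of 5.6 µM per compound / Signal: Fluo-8 fluorescence / Replicates: singlicate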
Active calls of the source: *; x = no result given. Most compounds without a hit are left out; they make up all but 4.5% or so of the library.

SMILES	TAAR1 antagonist	OX1R antag-1	TAAR1 agonist	GPR7 antagonist	OX1R antag-2	CHO parental Ca
CC(C)Cn1c(N)c(C(=O)COC(=O)CCc2nc3ccccc3c(=O)[nH]2)c(=O)n(C)c1=O	12.8	0.7	11.0	x	-33.1	-25.4
O=C(Nc1ccc(CN2CCOCC2)cc1)c1ccc(-c2cccc([N+](=O)[O-])c2)o1	27.7	7.9	10.5	-11.9	-8.7	-23.2
C=C(C)COc1ccc(-c2[nH]ncc2-c2ccc(OC)cc2)c(O)c1	18.7	17.9	-1.2	1.2	-6.2	41.6*
CCc1nnc(NC(=O)c2cc3ccccc3oc2=O)s1	-10.4	76.6*	3.7	15.0	-12.8	-5.4
CC(=O)OCC1O[C@@H](O[C@@H]2C[C@H]3C(C)(C)[C@H](OC(C)=O)CC[C@]3(C)[C@H]3CC[C@]45C[C@]4(CC[C@H]5[C@@H](C)C[C@@H](O)[C@H](O)C(C)(C)O)[C@@]32C)[C@H](O)[C@@H](O)[C@@H]1O (stereo partly specified)	x	23.4	x	10.2	67.4*	100.1*
OC(COc1ccc(Cl)cc1)CN1CCC(Cc2ccccc2)CC1 (stereo unspecified)	7.8	11.0	40.8*	2.2	-4.0	-6.5
CC#CCN1c2ccccc2[C@]23C[C@@H](C(=O)OC)N=C2NC(C(=O)OC)=C(C(=O)OC)[C@H]13	-13.0	23.3	12.3	x	-30.1	-11.5
Cc1cc(C)n(C(=O)/C(C#N)=N\Nc2ccccc2[N+](=O)[O-])n1	29.3	23.7	1.8	0.4	-15.7	-5.5
CCOC(=O)c1cccc(NC(=O)CCS(=O)(=O)c2ccc(Br)s2)c1	3.5	45.7*	16.5	-1.8	-10.5	-17.3
COC(=O)[C@@]12C[C@@H](CC(=O)NCc3cccc(C(F)(F)F)c3)C(=O)N(CCc3ccc(OC)c(OC)c3)C1=CCC(C)(C)C2	57.6*	x	7.7	x	x	x
CCN(CC)S(=O)(=O)c1ccc(C(C)NC(=O)Cc2c[nH]c3ccccc23)cc1 (stereo unspecified)	4.9	10.5	9.6	-4.8	-10.4	-16.8
CCOC(=O)c1csc(-c2ccc(OC)c(OC)c2)n1	-5.0	17.5	1.3	-9.9	-23.2	-4.5
S=c1[nH]ncn1/N=C/c1cccs1	-8.0	16.1	0.0	-4.0	0.4	-1.7
O=S(=O)(c1cccc2nsnc12)N1CCCC1	-1.1	19.1	6.6	-10.4	-5.2	0.1
CC(C)OCCCNC(=O)CN1C(=O)/C(=C/c2ccccc2)Sc2ccccc21	17.8	69.4*	2.8	-8.0	19.2	-18.0
CC(C)(C(=O)N1CCC1(C)C(=O)NS(=O)(=O)c1cccc(C#N)c1)c1ccccc1 (stereo unspecified)	-16.6	x	3.8	x	x	x
O=C(COc1ccc(Br)cc1)Nc1ccc(N2CCOCC2)cc1N1CCOCC1	-8.4	2.0	3.7	x	-3.5	-7.6
CC1Nc2ncnc(N3CCc4ccccc4C3)c2N(Cc2ccc(Cl)cc2)C1=O (stereo unspecified)	x	26.2	x	x	-32.3	-19.5
CS(=O)(=O)c1ncc(Cl)c(C(=O)Nc2ccc(N3CCOCC3)cc2)n1	x	58.2	x	0.9	10.6	16.1
CC1(C)Cc2cccc(OCC(=O)OCc3nnc(-c4ccccc4)o3)c2O1	-10.5	3.5	0.3	x	-21.8	-14.4
COC(=O)C1=C(C)N(Cc2cccc(C(F)(F)F)c2)C(=NCc2cc(OC)c(OC)c(OC)c2)NC1c1cccc(F)c1 (stereo unspecified)	28.8	x	31.3	x	x	x
CCc1nc(C)cn1S(=O)(=O)c1cc(C)c(OC)cc1C	-6.2	8.4	-0.2	4.5	-11.0	-4.8
COCCNC(=O)C1(C)CCCN(C(=O)c2c(-c3ccccc3)noc2C)C1 (stereo unspecified)	6.9	x	-0.3	x	x	x
COc1ccc(N(C)C(=O)CCS(=O)(=O)c2cccc3nonc23)c(OC)c1	8.0	60.9*	0.2	4.4	-20.2	0.9
COc1ccc(C(=O)CSc2nnc(-c3cc4ccccc4cc3O)n2Cc2ccco2)cc1	31.1	53.3*	2.0	13.6	6.1	-20.7
SMILES	TAAR1 antagonist	OX1R antag-1	TAAR1 agonist	GPR7 antagonist	OX1R antag-2	CHO parental Ca
CC/C(=N/OC(=O)c1cccc(C)c1)C(=O)c1cccs1	0.4	3.0	3.5	-12.4	-13.5	-12.6
COc1ccc(C(=O)CSc2nnc(CN3CCCCC3)n2-c2ccc(F)cc2)cc1	16.6	4.1	47.1*	8.7	-13.5	-10.0
CC(OC(=O)c1ccc(O)cc1)C(=O)Nc1ccc(Oc2ccccc2)cc1 (stereo unspecified)	49.4*	13.5	2.6	x	10.8	22.9
CCCn1c(=O)c(C(=O)Nc2ncccc2O)c(O)c2ccccc21	6.4	x	-0.7	-4.2	x	x
CCN(CC)S(=O)(=O)c1ccc(NC(=O)C2c3ccccc3Oc3ccccc32)cc1	20.9	0.1	41.3*	3.9	9.9	7.0
CCOC(=O)c1ccc(/C=N/O)[n+](Cc2ccccc2)c1	-16.2	59.9*	5.7	-19.8	-2.2	-0.2
O=C(c1ccc(Cn2c(=S)[nH]c3ccccc3c2=O)cc1)N1CCN(c2ccccn2)CC1	57.4*	11.0	9.2	-5.5	9.4	9.4
Cc1cccc(C(=O)c2cnc3ccccc3c2-c2ccccc2)c1	49.2*	25.7	11.2	2.6	-33.1	-19.4
Cc1ccc(C(=O)NCC(=O)OCc2nnc(-c3ccc([N+](=O)[O-])cc3)o2)s1	-18.4	38.1*	-0.8	x	-17.3	-13.8
COc1cc(/C=C/C(=O)NC(=O)c2ccccc2O)ccc1OC(C)=O	14.4	65.6*	0.6	-13.0	3.9	-12.6
N#CCCn1cc(/C=N/O)c(-c2ccccc2)n1	-1.9	3.8	7.4	-13.2	-2.0	0.3
O=C(CN1CCN(S(=O)(=O)c2ccc(Br)cc2)CC1)Nc1ccc2c(c1)OCO2	-6.4	4.1	6.6	31.0*	-16.4	-5.1
CN(Cc1cccc2cnccc12)C(=O)c1cc(COc2ccc(F)cc2F)on1	-22.3	x	3.8	-5.8	x	x
CN(C)S(=O)(=O)c1ccc(/C(O)=C2/C(=O)C(=O)N(CCCN3CCOCC3)C2c2ccncc2)cc1 (stereo unspecified)	-16.1	72.6*	-1.4	x	-3.0	8.3
COc1ccc([C@H]2CC(=O)C[C@@H](CCn3cc(C(C)C)nn3)O2)cc1	5.5	x	-0.3	x	x	x
COc1ccccc1N(CC(=O)NCCSc1ccccc1)S(C)(=O)=O	-3.5	-4.3	1.1	0.7	0.7	-11.6
CC(=O)c1ccc(OCC(=O)Nc2cccc(S(=O)(=O)N3CCCC3)c2)cc1	23.7	5.8	6.6	x	25.7	5.2
Cc1cccc2cc(C#N)c(NCCNS(=O)(=O)c3ccccc3)nc12	-25.2	58.0*	1.6	4.3	17.6	-16.4
C=CC(=O)Nc1ccc(N(C)c2ccnc(Nc3ccc(N4CCN(C)CC4)cc3)n2)cc1	3.7	8.9	7.0	x	-9.5	-14.8
CCOC(=O)c1cc2c(C)n(-c3ccc(OCC)cc3)c(C)c2ccc1=O	-4.7	26.1	0.7	19.1	-32.3	-13.0
O=C(CSc1nnc(Cc2cccs2)n1Cc1ccco1)Nc1cc(Cl)cc(Cl)c1	30.3	20.7	9.6	-11.4	-33.3	-17.9
CC1=CC(=O)C=C(C)C1=NOS(=O)(=O)c1ccccc1	52.4*	x	18.9	39.8*	x	x
COc1ccc(OCC(=O)Nc2ccc(NC(=O)c3cccs3)c(OC)c2)cc1	-9.9	34.5	3.3	-8.9	-31.0	-20.3
